Assays:
[1] = Cytotoxicity against mouse RAW264.7 cells assessed as cell viability at 2 to 64 uM after 24 hrs by MTT assay relative to control; type: cell-based; conditions: read-out: Activity
In short: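 MTT viability assay. RAW264.7 or HEK293T cells at (1.0−2.0) × 10^5 per well were exposed to a peptide concentration series for 24 h at 37 °C in 5% CO2. MTT was then added at 0.5 mg/mL final for 4 h; formazan was dissolved in DMSO and read at 570 nm. Results average three independent trials.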

Escherichia coli [2] = test: Antibacterial activity against Escherichia coli ATCC 25922 after 24 hrs; type: functional; conditions: ATCC 25922, 24 h
In short: (§1)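 Broth microdilution. Mid-log bacteria in MHB at a final (0.5−1) × 10^5 CFU/mL were mixed with equal volumes of peptide serially diluted in 0.2% BSA. Plates were incubated 24 h at 37 °C and read at A492. MIC is the lowest concentration inhibiting 95% of growth. Each test was repeated at least 3 times.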

Salmonella typhimurium [3] = test: Antibacterial activity against Salmonella typhimurium ATCC 14028 after 24 hrs; type: functional, Salmonella enterica subsp. enterica serovar Typhimurium; conditions: Salmonella enterica, ATCC 14028, 24 h; in short: as §1
Staphylococcus aureus [4] = test: Antibacterial activity against Staphylococcus aureus ATCC 29213 after 24 hrs; type: functional; conditions: ATCC 29213, 24 h
In short: (§2)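 Modified NCCLS broth microdilution. Mid-log bacteria at (0.5−1) × 10^5 CFU/mL in MHB were mixed 1:1 with peptide serially diluted in 0.2% BSA and incubated 24 h at 37 °C. Absorbance was read at 492 nm; MIC is the lowest concentration inhibiting 95% of growth. At least 3 repeats.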

Staphylococcus aureus [5] = test: Antibacterial activity against methicillin-resistant Staphylococcus aureus ATCC 4330 after 24 hrs; type: functional; conditions: ATCC 4330, 24 h; in short: as §2
[6] = system: Staphylococcus epidermidis; test: Antibacterial activity against Staphylococcus epidermidis ATCC 12228 after 24 hrs; type: functional; conditions: ATCC 12228, 24 h; in short: as §1
Staphylococcus aureus [7] = test: Antibacterial activity against Staphylococcus aureus ATCC 25923 after 24 hrs; type: functional; conditions: ATCC 25923, 24 h; in short: as §2
Escherichia coli [8] = test: Bactericidal activity against Escherichia coli ATCC 25922; type: functional; conditions: read-out: MBC99.9
In short: (§3)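 Wells from the 24 h, 37 °C MHB microdilution plates (bacteria at a final (0.5−1) × 10^5 CFU/mL; peptide diluted in 0.2% BSA) were plated on agar and incubated overnight. MBC is the lowest concentration killing >99.9% of cells. Each test was reproduced at least 3 times.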

Escherichia coli [9] = test: Bactericidal activity against Escherichia coli 1005; type: functional; conditions: read-out: MBC99.9; in short: as §3
Salmonella typhimurium [10] = test: Bactericidal activity against Salmonella typhimurium ATCC 14028; type: functional, Salmonella enterica subsp. enterica serovar Typhimurium; conditions: Salmonella enterica, read-out: MBC99.9; in short: as §3
Candida albicans [11] = test: Antifungal activity against Candida albicans SP3931 after 48 hrs by broth microdilution method; type: functional; conditions: SP3931, 48 h
In short: (§4)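 Modified CLSI M27-A2 broth microdilution. Yeast at (0.5−1) × 10^3 CFU/mL in MOPS-buffered RPMI 1640 was mixed 1:1 with peptide serially diluted in 0.2% BSA and incubated 48 h at 28 °C. Absorbance was read at 492 nm; MIC is the lowest concentration inhibiting 95% of growth. Triplicate, three biological replicates.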

Candida albicans [12] = test: Antifungal activity against Candida albicans SP3903 after 48 hrs by broth microdilution method; type: functional; conditions: SP3903, 48 h; in short: as §4
Candida albicans [13] = test: Antifungal activity against Candida albicans SP3876 after 48 hrs by broth microdilution method; type: functional; conditions: SP3876, 48 h; in short: as §4
Candida albicans [14] = test: Antifungal activity against Candida albicans isolated from alveolar fluid after 48 hrs by broth microdilution method; type: functional; in short: as §4
Candida albicans [15] = test: Antifungal activity against fluconazole-resistant Candida albicans 56214 after 48 hrs by broth microdilution method; type: functional; conditions: Candida albicans, 56214, 48 h; in short: as §4
Candida albicans [16] = test: Antifungal activity against Candida albicans 14936 after 48 hrs by broth microdilution method; type: functional; conditions: Candida albicans, 14936, 48 h; in short: as §4
Candida parapsilosis = test: Antifungal activity against Candida parapsilosis cgmcc 2.3989 after 48 hrs by broth microdilution method; type: functional; conditions: Lodderomyces parapsilosis, cgmcc 2.3989, 48 h
In short: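 Modified CLSI M27-A2 broth microdilution. Yeast were suspended in MOPS-buffered RPMI 1640 at a final (0.5−1) × 10^3 CFU/mL and mixed 1:1 with peptide serially diluted in 0.2% BSA. Plates were incubated 48 h at 28 °C and read at A492. MIC is the lowest concentration giving 95% inhibition. Run in triplicate with three biological replicates.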

Candida albicans [17] = test: Fungicidal activity against Candida albicans cgmcc 2.2086 after 96 hrs; type: functional; conditions: cgmcc 2.2086, 96 h, read-out: MFC99.9
In short: (§5)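 After the 48 h, 28 °C broth microdilution in MOPS-buffered RPMI 1640 (inoculum (0.5−1) × 10^3 CFU/mL), 50 μL from each well was plated on YM agar for a further 48 h at 28 °C. MFC is the lowest concentration killing at least 99.9% of cells. Triplicate, three biological replicates.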

Candida albicans [18] = test: Fungicidal activity against Candida albicans SP3931 after 96 hrs; type: functional; conditions: SP3931, 96 h, read-out: MFC99.9; in short: as §5
Candida albicans [19] = test: Fungicidal activity against fluconazole-resistant Candida albicans 56452 after 96 hrs; type: functional; conditions: Candida albicans, 56452, 96 h; read-out: MFC99.9; in short: as §5
Candida albicans [20] = test: Fungicidal activity against fluconazole-resistant Candida albicans 56214 after 96 hrs; type: functional; conditions: Candida albicans, 56214, 96 h; read-out: MFC99.9; in short: as §5
Candida albicans [21] = test: Fungicidal activity against Candida albicans 14936 after 96 hrs; type: functional; conditions: Candida albicans, 14936, 96 h; read-out: MFC99.9; in short: as §5
Candida albicans [22] = test: Fungicidal activity against fluconazole-resistant Candida albicans 17546 after 96 hrs; type: functional; conditions: Candida albicans, 17546, 96 h; read-out: MFC99.9; in short: as §5
Escherichia coli [23] = test: Antibacterial activity against Escherichia coli ATCC 25922 after 18 hrs in presence of NaCl by broth dilution method; type: functional; conditions: ATCC 25922, 18 h
Escherichia coli [24] = test: Antibacterial activity against Escherichia coli ATCC 25922 after 18 hrs in presence of KCl by broth dilution method; type: functional; conditions: ATCC 25922, 18 h
Escherichia coli [25] = test: Antibacterial activity against Escherichia coli ATCC 25922 after 18 hrs in presence of NH4Cl by broth dilution method; type: functional; conditions: ATCC 25922, 18 h
Escherichia coli [26] = test: Antibacterial activity against Escherichia coli ATCC 25922 after 18 hrs in presence of MgCl2 by broth dilution method; type: functional; conditions: ATCC 25922, 18 h
Escherichia coli [27] = test: Antibacterial activity against Escherichia coli ATCC 25922 after 18 hrs in presence of CaCl2 by broth dilution method; type: functional; conditions: ATCC 25922, 18 h
Escherichia coli [28] = test: Antibacterial activity against Escherichia coli ATCC 25922 after 18 hrs in presence of FeCl3 by broth dilution method; type: functional; conditions: ATCC 25922, 18 h
Candida albicans [29] = test: Antifungal activity against Candida albicans cgmcc 2.2086 in presence of KCl by broth dilution method; type: functional
Candida albicans [30] = test: Antifungal activity against Candida albicans cgmcc 2.2086 in presence of MgCl2 by broth dilution method; type: functional
Candida albicans [31] = test: Antifungal activity against Candida albicans cgmcc 2.2086 in presence of FeCl3 by broth dilution method; type: functional
Candida albicans [32] = test: Fungicidal activity against Candida albicans 58288 after 96 hrs; type: functional; conditions: Candida albicans, 58288, 96 h; read-out: MFC99.9; in short: as §5

Substance | viability at 24 h, up to 64 µM [1] | MIC95 (Escherichia coli [2]) | MIC95 (Salmonella typhimurium [3]) | MIC95 (Staphylococcus aureus [4]) | MIC95 (Staphylococcus aureus [5]) | MIC95 [6] | MIC95 (Staphylococcus aureus [7]) | MBC (Escherichia coli [8]) | MBC (Escherichia coli [9]) | MBC (Salmonella typhimurium [10]) | MIC95 (Candida albicans [11]) | MIC95 (Candida albicans [12]) | MIC95 (Candida albicans [13]) | MIC95 (Candida albicans [14]) | MIC95 (Candida albicans [15]) | MIC95 (Candida albicans [16]) | MIC95 (Candida parapsilosis) | MFC (Candida albicans [17]) | MFC (Candida albicans [18]) | MFC (Candida albicans [19]) | also measured
H-FFRRFRRFF-NH2 | 70 to 80% | 8 µM | 4 µM | 8 µM | 4 µM | 4 µM | 4 µM | 8 µM | 16 µM | 8 µM | 16 µM | 16 µM | 16 µM | 16 µM | 16 µM | 16 µM | > 64 µM | 32 µM | 32 µM | 16 µM | MFC (Candida albicans [20]): 32 µM; MFC (Candida albicans [21]): 32 µM; MFC (Candida albicans [22]): 8 µM; MIC (Escherichia coli [23]): 8 µM; MIC (Escherichia coli [24]): 8 µM; MIC (Escherichia coli [25]): 8 µM; MIC (Escherichia coli [26]): 8 µM; MIC (Escherichia coli [27]): 32 µM; MIC (Escherichia coli [28]): 8 µM; MIC (Candida albicans [29]): 16 µM; MIC (Candida albicans [30]): 16 µM; MIC (Candida albicans [31]): 32 µM; MFC (Candida albicans [32]): 32 µM
H-RIRIIIRIR-NH2 | 70 to 80% | 8 µM | 4 µM | 4 µM | 4 µM | 4 µM | 4 µM | 8 µM | 8 µM | 8 µM | 4 µM | 2 µM | 1 µM | 4 µM | 2 µM | 2 µM | 8 µM | 8 µM | 8 µM | 4 µM | MFC (Candida albicans [20]): 4 µM; MFC (Candida albicans [21]): 2 µM; MFC (Candida albicans [22]): 2 µM; MIC (Escherichia coli [23]): 8 µM; MIC (Escherichia coli [24]): 8 µM; MIC (Escherichia coli [25]): 4 µM; MIC (Escherichia coli [26]): 8 µM; MIC (Escherichia coli [27]): 16 µM; MIC (Escherichia coli [28]): 8 µM; MIC (Candida albicans [29]): 4 µM; MIC (Candida albicans [30]): 4 µM; MIC (Candida albicans [31]): 4 µM; MFC (Candida albicans [32]): 4 µM
H-RFFRRFRRFFR-NH2 | 70 to 80% | 8 µM | 4 µM | 8 µM | 4 µM | 4 µM | 4 µM | 8 µM | 8 µM | 8 µM | 8 µM | 4 µM | 8 µM | 8 µM | 8 µM | 8 µM | > 64 µM | 16 µM | 16 µM | 8 µM | MFC (Candida albicans [20]): 16 µM; MFC (Candida albicans [21]): 16 µM; MFC (Candida albicans [22]): 8 µM; MIC (Escherichia coli [23]): 8 µM; MIC (Escherichia coli [24]): 8 µM; MIC (Escherichia coli [25]): 4 µM; MIC (Escherichia coli [26]): 2 µM; MIC (Escherichia coli [27]): 8 µM; MIC (Escherichia coli [28]): 8 µM; MIC (Candida albicans [29]): 16 µM; MIC (Candida albicans [30]): 8 µM; MIC (Candida albicans [31]): 8 µM; MFC (Candida albicans [32]): 16 µM
H-RRIRIIIRIRR-NH2 | > 85% | 4 µM | 4 µM | 4 µM | 4 µM | 4 µM | 4 µM | 4 µM | 4 µM | 4 µM | 2 µM | 1 µM | 1 µM | 2 µM | 1 µM | 2 µM | 4 µM | 2 µM | 4 µM | 1 µM | MFC (Candida albicans [20]): 2 µM; MFC (Candida albicans [21]): 2 µM; MFC (Candida albicans [22]): 2 µM; MIC (Escherichia coli [23]): 4 µM; MIC (Escherichia coli [24]): 4 µM; MIC (Escherichia coli [25]): 4 µM; MIC (Escherichia coli [26]): 2 µM; MIC (Escherichia coli [27]): 8 µM; MIC (Escherichia coli [28]): 4 µM; MIC (Candida albicans [29]): 2 µM; MIC (Candida albicans [30]): 2 µM; MIC (Candida albicans [31]): 2 µM; MFC (Candida albicans [32]): 2 µM

Reference: ChEMBL document CHEMBL4177755, “Combating Drug-Resistant Fungi with Novel Imperfectly Amphipathic Palindromic Peptides” (J Med Chem, 2018)
